In assay [1] the target is Serine/threonine-protein kinase pim-1 (Homo sapiens, UniProt P11309). The experiment in a line: Inhibition of recombinant human Pim1 expressed in bacterial expression system using histone H1 as substrate after 30 mins by ADP-Glo reagent based luminescence assay. An outline of the steps: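 Recombinant human Pim-1 (bacterially expressed) with histone H1 at 0.8 µg/µL, 10 µM ATP, in 40 mM Tris pH 7.5, 20 mM MgCl₂ and 0.1 mg/mL BSA, for 30 min at 30 °C. ADP-Glo reagent stops the reaction (50 min, rt), then detection reagent is added (1 h, rt) and luminescence is read.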
Serine/threonine-protein kinase pim-1, sequence (P11309 whole entry): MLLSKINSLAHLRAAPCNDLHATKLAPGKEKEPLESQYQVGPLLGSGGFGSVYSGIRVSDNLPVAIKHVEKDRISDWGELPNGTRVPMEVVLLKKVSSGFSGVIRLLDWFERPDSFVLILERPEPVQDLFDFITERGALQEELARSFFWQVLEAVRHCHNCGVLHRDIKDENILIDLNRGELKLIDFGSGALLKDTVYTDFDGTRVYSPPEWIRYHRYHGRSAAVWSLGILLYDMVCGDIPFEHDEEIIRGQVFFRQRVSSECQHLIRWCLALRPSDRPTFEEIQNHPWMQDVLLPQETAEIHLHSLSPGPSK

In assay [2] the target is T1, Serine/threonine-protein kinase haspin (Homo sapiens, UniProt Q8TF76).
T1 sequence (Q8TF76 whole entry): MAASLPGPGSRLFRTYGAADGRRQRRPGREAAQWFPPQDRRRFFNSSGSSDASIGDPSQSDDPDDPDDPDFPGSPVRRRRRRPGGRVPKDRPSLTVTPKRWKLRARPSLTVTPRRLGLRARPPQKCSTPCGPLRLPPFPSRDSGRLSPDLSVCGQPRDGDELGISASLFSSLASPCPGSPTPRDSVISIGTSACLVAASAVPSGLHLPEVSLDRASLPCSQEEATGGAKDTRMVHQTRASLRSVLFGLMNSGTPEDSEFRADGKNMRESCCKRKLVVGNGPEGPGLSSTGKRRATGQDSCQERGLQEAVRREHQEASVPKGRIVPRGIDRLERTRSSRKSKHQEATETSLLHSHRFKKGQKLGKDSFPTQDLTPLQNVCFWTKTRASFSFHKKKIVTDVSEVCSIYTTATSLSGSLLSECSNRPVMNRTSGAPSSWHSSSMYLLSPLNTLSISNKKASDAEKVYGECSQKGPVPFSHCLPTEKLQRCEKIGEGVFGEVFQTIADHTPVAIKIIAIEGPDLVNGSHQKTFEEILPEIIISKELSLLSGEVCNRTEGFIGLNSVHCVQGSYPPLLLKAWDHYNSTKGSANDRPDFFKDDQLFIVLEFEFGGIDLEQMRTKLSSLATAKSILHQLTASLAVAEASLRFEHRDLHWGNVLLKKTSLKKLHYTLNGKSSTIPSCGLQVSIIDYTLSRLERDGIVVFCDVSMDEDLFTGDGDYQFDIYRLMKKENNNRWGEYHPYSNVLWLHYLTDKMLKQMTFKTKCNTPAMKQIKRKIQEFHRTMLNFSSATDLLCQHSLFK
The experiment in a line: Inhibition of recombinant human haspin kinase domain (470 to 798 residues) expressed in bacterial expression system using histone H3 peptide as substrate after 30 mins by ADP-Glo reagent based luminescence assay.

Assay [3] addresses Dual specificity protein kinase CLK1 (Mus musculus, UniProt P22518).
The next assay addresses CDK9/cyclin T1 (Homo sapiens, UniProt P50750). Kind of assay: Inhibition of recombinant human CDK9/CyclinT expressed in baculovirus infected Sf9 insect cells using YSPTSPSYSPTSPSYSPTSPSKKKK as substrate after 30 mins by ADP-Glo reagent based luminescence assay.
Another assay has as its system KU812 cell line. Kind of assay: Cytotoxicity against human KU812 cells assessed as reduction in cell viability after 48 hrs by MTT assay. Conditions: KU812, 48 h. It counts as functional, cell-based.
In assay [4] the target is Glycogen synthase kinase-3 (Sus scrofa, UniProt B2LUN4+I6LNT8).
Assay [5] addresses Dual specificity tyrosine-phosphorylation-regulated kinase 1A (Rattus norvegicus, UniProt Q63470).
In another assay the target is CDK2/Cyclin A2 (Homo sapiens, UniProt P24941). Kind of assay: Inhibition of human CDK2/CyclinA using histone H1 as substrate after 30 mins by ADP-Glo reagent based luminescence assay. It counts as protein-complex assay.

Counter-ions that a name gives are not always drawn. Some results are limits rather than exact numbers.

Dual specificity protein kinase CLK1, sequence (P22518 whole entry): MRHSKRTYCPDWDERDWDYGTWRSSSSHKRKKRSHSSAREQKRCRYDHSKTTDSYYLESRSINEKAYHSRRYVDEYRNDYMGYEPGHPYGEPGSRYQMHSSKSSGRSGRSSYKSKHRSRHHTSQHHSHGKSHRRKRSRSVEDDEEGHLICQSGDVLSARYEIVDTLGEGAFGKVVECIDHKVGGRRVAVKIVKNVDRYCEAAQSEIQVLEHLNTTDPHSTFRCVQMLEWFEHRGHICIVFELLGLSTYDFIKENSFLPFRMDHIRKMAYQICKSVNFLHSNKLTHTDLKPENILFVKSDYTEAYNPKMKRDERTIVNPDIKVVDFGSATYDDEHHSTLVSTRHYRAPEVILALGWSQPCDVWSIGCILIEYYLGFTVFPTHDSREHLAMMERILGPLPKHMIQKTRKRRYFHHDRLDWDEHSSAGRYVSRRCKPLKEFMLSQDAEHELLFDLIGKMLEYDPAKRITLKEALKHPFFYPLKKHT
CDK9/cyclin T1, sequence (O60563 whole entry): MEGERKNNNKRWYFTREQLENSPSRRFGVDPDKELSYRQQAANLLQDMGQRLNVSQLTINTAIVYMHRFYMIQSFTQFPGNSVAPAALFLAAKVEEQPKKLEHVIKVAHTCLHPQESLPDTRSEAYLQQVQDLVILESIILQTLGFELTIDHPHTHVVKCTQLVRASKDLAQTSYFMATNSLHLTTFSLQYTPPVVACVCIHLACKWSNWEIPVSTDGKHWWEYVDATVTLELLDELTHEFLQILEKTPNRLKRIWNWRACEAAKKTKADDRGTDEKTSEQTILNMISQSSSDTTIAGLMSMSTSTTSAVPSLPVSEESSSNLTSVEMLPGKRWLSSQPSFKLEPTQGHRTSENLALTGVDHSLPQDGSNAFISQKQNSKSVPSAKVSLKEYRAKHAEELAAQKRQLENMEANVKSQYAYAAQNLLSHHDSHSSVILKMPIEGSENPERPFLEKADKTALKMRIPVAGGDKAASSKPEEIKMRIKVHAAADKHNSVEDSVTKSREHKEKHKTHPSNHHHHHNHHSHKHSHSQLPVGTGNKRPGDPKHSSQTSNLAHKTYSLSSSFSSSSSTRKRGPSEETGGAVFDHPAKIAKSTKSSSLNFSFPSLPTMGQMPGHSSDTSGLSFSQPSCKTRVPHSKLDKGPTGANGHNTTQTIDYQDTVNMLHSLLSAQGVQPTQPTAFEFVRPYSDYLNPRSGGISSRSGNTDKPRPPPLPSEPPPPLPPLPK
CDK9/cyclin T1, sequence (P50750 whole entry): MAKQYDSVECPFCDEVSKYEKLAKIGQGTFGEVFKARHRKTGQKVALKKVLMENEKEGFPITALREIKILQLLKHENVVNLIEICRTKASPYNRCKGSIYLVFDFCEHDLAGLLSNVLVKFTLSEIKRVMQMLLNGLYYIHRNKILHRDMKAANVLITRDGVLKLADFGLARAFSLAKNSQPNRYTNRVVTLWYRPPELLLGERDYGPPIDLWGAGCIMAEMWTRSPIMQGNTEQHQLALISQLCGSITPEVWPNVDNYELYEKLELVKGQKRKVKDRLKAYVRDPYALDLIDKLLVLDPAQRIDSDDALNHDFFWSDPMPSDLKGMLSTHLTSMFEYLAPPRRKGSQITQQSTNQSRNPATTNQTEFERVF

For `Nc1ccc(Nc2nc3ccccc3nc2C(=O)O)cc1`, in assay [1], the IC50 is more than 10 µM.
Consider `CCOC(=O)c1nc2ccccc2nc1Nc1ccc(C2CCN(C)CC2)cc1`, for which the IC50 in assay [1] is more than 10 µM.
Regarding `NC(=O)c1nc2ccccc2nc1Nc1cccc(N2CCOCC2)c1`, in assay [1], the IC50 is more than 10 µM.
For `O=C(O)c1nc2ccccc2nc1Nc1ccc(O)cc1`, the half-inhibitory concentration (IC50) in assay [2] is more than 10 µM; in assay [3] it was more than 10 µM; at CDK9/cyclin T1, more than 10 µM; in assay [4] it was more than 10 µM; in assay [5], 0.098 µM; in assay [1], 0.29 µM. The IC50 against CDK2/Cyclin A2 was more than 10 µM. In addition, in the assay with KU812 cell line, the concentration giving a half-maximal response (EC50) turned out to be 41.7 µM.
In the case of `CCOC(=O)c1nc2ccccc2nc1Nc1cccc(N2CCOCC2)c1`, the IC50 in assay [1] is more than 10 µM.
As for `O=C(O)c1nc2ccccc2nc1Nc1ccccc1O`, the IC50 in assay [2] was more than 10 µM; in assay [3], more than 10 µM; on CDK9/cyclin T1, more than 10 µM; in assay [4], more than 10 µM; in assay [5] it was 0.74 µM; in assay [1], 0.76 µM. For the same compound, the IC50 at CDK2/Cyclin A2 is more than 10 µM. The EC50 in the assay on KU812 cell line is 178 µM.
For the compound `O=C(O)c1nc2ccccc2nc1Nc1ccc2[nH]ccc2c1`, the IC50 in assay [1] was more than 10 µM.
Still for that read-out and setting: as for `CCOC(=O)c1nc2ccccc2nc1Nc1cccc(O)c1`, the figure is more than 10 µM.
In the case of `CCOC(=O)c1nc2ccccc2nc1Nc1cccc(N)c1`, the IC50 in assay [1] is more than 10 µM.
`CN1CCC(c2ccc(Nc3nc4ccccc4nc3C(=O)O)cc2)CC1`: the IC50 in assay [1] was more than 10 µM.
In the case of `CCOC(=O)c1nc2ccccc2nc1Nc1ccc(N)cc1`, the IC50 in assay [1] was more than 10 µM.
With `O=C(O)c1nc2ccccc2nc1Nc1cccc(N2CCOCC2)c1`, the IC50 was more than 10 µM in assay [2]; more than 10 µM in assay [3]; more than 10 µM on CDK9/cyclin T1; more than 10 µM in assay [4]; more than 10 µM in assay [5]; 1.01 µM in assay [1]. Besides, the half-inhibitory concentration (IC50) against CDK2/Cyclin A2 is more than 10 µM. Also, in the assay with KU812 cell line, the EC50 is 57.3 µM.
As to `CCOC(=O)c1nc2ccccc2nc1Nc1ccc(O)cc1`, the IC50 in assay [1] is more than 10 µM.
As to `Nc1cccc(Nc2nc3ccccc3nc2C(=O)[O-])c1.[K+]`, the half-inhibitory concentration (IC50) in assay [2] is more than 10 µM; in assay [3], more than 10 µM; on CDK9/cyclin T1 it was more than 10 µM; in assay [4] it was more than 10 µM; in assay [5] it was 1.67 µM; in assay [1], 2.8 µM. This compound yielded an IC50 on CDK2/Cyclin A2 of more than 10 µM. The EC50 in the assay with KU812 cell line worked out at 63.8 µM.
In the case of `CCOC(=O)c1nc2ccccc2nc1Nc1ccc2[nH]ccc2c1`, the IC50 in assay [1] is more than 10 µM.
With `CCOC(=O)c1nc2ccccc2nc1Nc1ccccc1O`, the IC50 in assay [1] is more than 10 µM.
Take `O=C(O)c1nc2ccccc2nc1Nc1cccc(O)c1`: the IC50 (in assay [2]; in assay [3]; on CDK9/cyclin T1; in assay [4]; against CDK2/Cyclin A2) was more than 10 µM in each case. In addition, the concentration for a half-maximal effect (EC50) in the assay on KU812 cell line is 38.9 µM.
As for `Cc1ccc(NC(=O)c2ccc(CN3CCN(C)CC3)cc2)cc1Nc1nccc(-c2cccnc2)n1` [IMATINIB MESYLATE], the EC50 with KU812 cell line stood at 0.6 µM.

Source of the values: ChEMBL document CHEMBL4152267, “Structure-based design of novel quinoxaline-2-carboxylic acids and analogues as Pim-1 inhibitors” (Eur J Med Chem, 2018).
